ChEMBL document CHEMBL4017520, “Discovery, Structure-Activity Relationship, and Antiparkinsonian Effect of a Potent and Brain-Penetrant Chemical Series of Positive Allosteric Modulators of Metabotropic Glutamate Receptor 4” (J Med Chem, 2017)
Values belong to the molecule of their own block, whether it stands above or below them. Active and inactive are the calls of the source. The rule behind the calls is not given here.

How the values were obtained:
[1] = Half life in Sprague-Dawley rat at 1 mg/kg, iv administered as single dose by LC-MS/MS analysis; type: ADME, organism-based; details: in vivo
Method in brief: (§1)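 Single iv dose, 1 mg/kg in rat or 2 mg/kg in mouse; plasma PK parameters derived; brain/plasma ratio taken at 1 h postdose (rat) or 30 min postdose (mouse). Mean of 3 rats; 2 mice for mouse Cmax and brain/plasma.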

[2] = Oral bioavailability in Sprague-Dawley rat plasma at 10 mg/kg administered as single dose by LC-MS/MS analysis; type: ADME, organism-based
[3] = Half life in Sprague-Dawley rat plasma at 10 mg/kg, po administered as single dose by LC-MS/MS analysis; type: ADME, organism-based
Method in brief: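 Single dose ip (10 or 30 mg/kg, rat) or oral (10 mg/kg, rat or mouse); plasma Cmax, Tmax, half-life, AUC0−inf derived; brain concentration and brain/plasma ratio at 30 min postdose. Mean of 3 rats or 2 mice.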

[4] = Drug uptake in Sprague-Dawley rat brain at 10 mg/kg, ip after 30 mins post dose administered as single dose by LC-MS/MS analysis; type: ADME, organism-based; details: read-out: Drug uptake
Method in brief: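 Rats dosed ip at 10 or 30 mg/kg. Plasma Cmax, Tmax, half-life and AUC0–inf were determined. Brain concentration was measured 30 min postdose, and brain/plasma ratio was taken at 30 min. Values are the mean (±SEM) of 3 rats.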

[5] = Volume of distribution in Sprague-Dawley rat at 1 mg/kg, iv administered as single dose by LC-MS/MS analysis; type: ADME, organism-based; details: in vivo
Method in brief: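 Single intravenous dose: rats 1 mg/kg, mice 2 mg/kg. Plasma concentration–time data yielded Cmax, t1/2, AUC0−∞, plasma clearance and volume of distribution. Values are mean ±SEM of 3 animals.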

[6] = Plasma concentration in Sprague-Dawley rat at 30 mg/kg, ip after 240 mins; type: ADME, organism-based
Method in brief: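 Rats dosed 30 mg/kg ip; plasma sampled over time, brain measured at 30 and 60 min; brain/plasma ratio averaged over 30 and 60 min.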

[7] = Drug uptake in Sprague-Dawley rat brain at 30 mg/kg, ip after 240 mins; type: ADME, organism-based; details: read-out: Drug uptake
[8] = Drug uptake in Sprague-Dawley rat brain at 10 mg/kg, po after 60 mins post dose administered as single dose by LC-MS/MS analysis; type: ADME, organism-based; details: read-out: Drug uptake
Method in brief: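 Rats given a single oral dose of 10 mg/kg. Brain concentrations were measured at 30, 60 and 90 min postdose, and brain AUC0–inf was determined. Values are the mean of three rats. Lower limit of quantification was 1 ng/mL.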

[9] = Ratio of fraction unbound in Sprague-Dawley rat brain at 30 mg/kg, ip after 240 mins to EC50 for rat mGlu4 receptor expressed in HEK293 cells
[10] = Cmax in Sprague-Dawley rat plasma at 10 mg/kg, po administered as single dose by LC-MS/MS analysis; type: ADME, organism-based; set-up: dose 10 mg/kg, route oral
Method in brief: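 Rats given a single oral dose of 10 mg/kg. The first plasma sample was taken at 15 min, and sampling continued to 24 h postdose. Brain was sampled at 30 min. Values are the mean (±SEM) of 3 rats.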

Brain = assay: Fraction unbound in Sprague-Dawley rat brain at 30 mg/kg, ip after 60 mins; type: ADME, organism-based; details: in vivo, 1 h
[11] = biological target: Amine oxidase [flavin-containing] B (Homo sapiens, UniProt P27338); assay: Activity at MAO-B (unknown origin) up to 10 uM; type: ADME
Sequence of Amine oxidase [flavin-containing] B (P27338 whole entry): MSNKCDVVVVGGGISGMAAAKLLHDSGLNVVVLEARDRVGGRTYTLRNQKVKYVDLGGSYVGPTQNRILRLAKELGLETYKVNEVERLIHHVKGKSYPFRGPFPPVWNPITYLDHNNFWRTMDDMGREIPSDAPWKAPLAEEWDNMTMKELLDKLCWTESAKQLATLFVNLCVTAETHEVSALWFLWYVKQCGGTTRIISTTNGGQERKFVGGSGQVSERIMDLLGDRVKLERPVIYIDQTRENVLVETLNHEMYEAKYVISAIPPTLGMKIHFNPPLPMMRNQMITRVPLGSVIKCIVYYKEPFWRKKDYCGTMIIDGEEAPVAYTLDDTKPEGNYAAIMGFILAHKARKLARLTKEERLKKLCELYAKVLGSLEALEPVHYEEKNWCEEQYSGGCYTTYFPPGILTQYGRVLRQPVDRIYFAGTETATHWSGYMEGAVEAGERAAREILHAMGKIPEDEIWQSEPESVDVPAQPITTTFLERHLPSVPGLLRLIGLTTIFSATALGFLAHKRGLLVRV

[12] = Ratio of drug level in Sprague-Dawley rat brain to plasma at 1 mg/kg, iv after 1 hr post dose administered as single dose by LC-MS/MS analysis; type: ADME, organism-based; details: read-out: BPR; method in brief: as §1
Mus musculus [13] = assay: Anti-parkinson's activity in C57BL/6 mouse assessed as brain concentration required for reversal of haloperidol-induced catalepsy at 30 mg/kg, ip after 40 mins; type: functional
[14] = Tmax in Sprague-Dawley rat plasma at 30 mg/kg, ip administered as single dose by LC-MS/MS analysis; type: ADME, organism-based
Method in brief: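 Single-dose plasma PK after ip (10 or 30 mg/kg) or oral (10 mg/kg) dosing in rats, and oral 10 mg/kg dosing in mice. […] Values are mean ±SEM of 3 rats or 2 mice.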

[15] = Drug uptake in C57BL/6 mouse brain at 10 mg/kg, po after 30 mins post dose administered as single dose by LC-MS/MS analysis; type: ADME, organism-based; details: read-out: Drug uptake
Method in brief: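 Mice given 10 mg/kg orally. Plasma Cmax was determined and brain concentration measured at 30 min postdose. Values are the mean (±SEM) of 2 mice.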

[16] = biological target: Metabotropic glutamate receptor 3 (Homo sapiens) (UniProt Q14832); assay: Activity at human mGlu3 receptor expressed in HEK293 cells co-expressing Gi/Gq assessed as effect on intracellular calcium level up to 10 uM after 10 mins by Fluo4-AM dye based fluorescence assay; type: functional, cell-based
Sequence of Metabotropic glutamate receptor 3 (Homo sapiens) (Q14832 23-879 limits assumed): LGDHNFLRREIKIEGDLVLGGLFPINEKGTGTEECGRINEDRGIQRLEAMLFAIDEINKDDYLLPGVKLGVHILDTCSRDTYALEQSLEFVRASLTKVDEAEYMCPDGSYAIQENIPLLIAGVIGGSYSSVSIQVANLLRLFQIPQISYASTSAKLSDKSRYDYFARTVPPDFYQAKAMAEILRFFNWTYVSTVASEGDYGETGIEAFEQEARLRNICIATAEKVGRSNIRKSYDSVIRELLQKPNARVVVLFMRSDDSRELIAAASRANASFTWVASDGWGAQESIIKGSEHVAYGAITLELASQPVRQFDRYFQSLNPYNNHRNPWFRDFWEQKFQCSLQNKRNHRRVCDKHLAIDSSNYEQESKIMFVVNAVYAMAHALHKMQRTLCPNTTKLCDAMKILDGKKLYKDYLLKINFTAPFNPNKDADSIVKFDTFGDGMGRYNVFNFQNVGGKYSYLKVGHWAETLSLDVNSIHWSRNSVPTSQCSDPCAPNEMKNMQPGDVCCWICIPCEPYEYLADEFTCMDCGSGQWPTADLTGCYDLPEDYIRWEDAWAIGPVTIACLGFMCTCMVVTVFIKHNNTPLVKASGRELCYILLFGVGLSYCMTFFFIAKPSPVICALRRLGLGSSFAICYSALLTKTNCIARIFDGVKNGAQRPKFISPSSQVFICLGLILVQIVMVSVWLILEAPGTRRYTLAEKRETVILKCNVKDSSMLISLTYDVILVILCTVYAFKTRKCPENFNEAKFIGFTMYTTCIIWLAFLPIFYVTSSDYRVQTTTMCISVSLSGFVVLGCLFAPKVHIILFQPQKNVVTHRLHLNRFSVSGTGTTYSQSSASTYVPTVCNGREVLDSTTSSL
Method in brief: (§2)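 HEK-293 cells transiently expressing the human mGluR with a promiscuous or chimeric G protein were serum-starved 3 h and loaded 1.5 h with 1 μM Fluo4-AM. Compound alone was added in assay buffer, and calcium fluorescence (ex 485/em 525) was recorded for 10 min as agonist readout.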

[17] = biological target: D(1A) dopamine receptor (Homo sapiens) (UniProt P21728); assay: Positive allosteric modulation of D1 receptor (unknown origin) at 10 uM
Sequence of D(1A) dopamine receptor (Homo sapiens) (P21728 whole entry): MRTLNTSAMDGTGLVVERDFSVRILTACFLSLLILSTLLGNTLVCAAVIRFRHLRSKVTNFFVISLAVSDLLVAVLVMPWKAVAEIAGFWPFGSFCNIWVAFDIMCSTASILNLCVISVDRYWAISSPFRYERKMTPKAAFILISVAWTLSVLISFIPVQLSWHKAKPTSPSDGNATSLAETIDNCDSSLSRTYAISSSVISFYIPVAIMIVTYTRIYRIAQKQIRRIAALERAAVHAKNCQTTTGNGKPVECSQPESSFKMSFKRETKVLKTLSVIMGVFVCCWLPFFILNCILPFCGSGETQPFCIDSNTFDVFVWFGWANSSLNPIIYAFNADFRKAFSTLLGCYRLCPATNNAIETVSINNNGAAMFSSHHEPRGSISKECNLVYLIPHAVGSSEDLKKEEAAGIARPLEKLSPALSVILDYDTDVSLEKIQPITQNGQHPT

[18] = biological target: Metabotropic glutamate receptor 5 (Homo sapiens) (UniProt P41594); assay: Activity at human mGlu5 receptor expressed in HEK293 cells co-expressing Gi/Gq assessed as effect on intracellular calcium level up to 10 uM after 10 mins by Fluo4-AM dye based fluorescence assay; type: functional, cell-based; method in brief: as §2
[19] = biological target: Metabotropic glutamate receptor 1 (Homo sapiens) (UniProt Q13255); assay: Activity at human mGlu1 receptor expressed in HEK293 cells co-expressing Gi/Gq assessed as effect on intracellular calcium level up to 10 uM after 10 mins by Fluo4-AM dye based fluorescence assay; type: functional, cell-based; method in brief: as §2
Sequence of Metabotropic glutamate receptor 1 (Homo sapiens) (Q13255 19-1194 limits assumed): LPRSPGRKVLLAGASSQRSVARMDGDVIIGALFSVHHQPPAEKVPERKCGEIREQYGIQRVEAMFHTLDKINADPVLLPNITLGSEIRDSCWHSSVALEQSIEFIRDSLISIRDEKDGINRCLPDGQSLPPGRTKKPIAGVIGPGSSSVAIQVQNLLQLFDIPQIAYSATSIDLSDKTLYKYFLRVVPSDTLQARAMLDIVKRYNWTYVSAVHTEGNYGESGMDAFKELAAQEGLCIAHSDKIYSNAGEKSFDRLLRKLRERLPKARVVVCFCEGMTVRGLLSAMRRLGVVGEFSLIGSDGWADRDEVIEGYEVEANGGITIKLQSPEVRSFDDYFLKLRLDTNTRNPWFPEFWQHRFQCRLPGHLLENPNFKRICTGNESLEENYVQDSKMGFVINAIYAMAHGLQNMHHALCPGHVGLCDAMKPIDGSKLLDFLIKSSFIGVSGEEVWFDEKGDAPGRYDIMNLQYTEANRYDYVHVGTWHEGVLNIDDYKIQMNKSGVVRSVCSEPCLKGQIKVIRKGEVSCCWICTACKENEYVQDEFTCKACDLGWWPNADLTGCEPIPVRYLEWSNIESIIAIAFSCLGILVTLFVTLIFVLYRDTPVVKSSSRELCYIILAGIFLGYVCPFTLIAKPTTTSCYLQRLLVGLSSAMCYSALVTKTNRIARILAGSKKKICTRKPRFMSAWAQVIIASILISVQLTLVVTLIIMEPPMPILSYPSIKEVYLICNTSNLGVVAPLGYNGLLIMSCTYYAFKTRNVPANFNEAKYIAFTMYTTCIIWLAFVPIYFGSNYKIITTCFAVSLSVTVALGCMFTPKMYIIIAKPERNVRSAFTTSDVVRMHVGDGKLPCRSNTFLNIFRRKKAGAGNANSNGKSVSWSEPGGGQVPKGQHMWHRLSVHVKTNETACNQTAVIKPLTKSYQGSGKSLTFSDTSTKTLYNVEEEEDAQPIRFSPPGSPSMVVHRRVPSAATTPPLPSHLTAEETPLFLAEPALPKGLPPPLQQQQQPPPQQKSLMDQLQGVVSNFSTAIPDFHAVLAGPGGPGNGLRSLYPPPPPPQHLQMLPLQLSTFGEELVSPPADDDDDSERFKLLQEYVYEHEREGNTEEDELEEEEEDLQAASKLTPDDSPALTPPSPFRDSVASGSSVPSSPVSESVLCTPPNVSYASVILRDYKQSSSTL

[20] = biological target: Mitogen-activated protein kinase kinase kinase 7 (Homo sapiens) (UniProt O43318); assay: Inhibition of TAK1 (unknown origin) at 10 uM
Sequence of Mitogen-activated protein kinase kinase kinase 7 (Homo sapiens) (O43318 whole entry): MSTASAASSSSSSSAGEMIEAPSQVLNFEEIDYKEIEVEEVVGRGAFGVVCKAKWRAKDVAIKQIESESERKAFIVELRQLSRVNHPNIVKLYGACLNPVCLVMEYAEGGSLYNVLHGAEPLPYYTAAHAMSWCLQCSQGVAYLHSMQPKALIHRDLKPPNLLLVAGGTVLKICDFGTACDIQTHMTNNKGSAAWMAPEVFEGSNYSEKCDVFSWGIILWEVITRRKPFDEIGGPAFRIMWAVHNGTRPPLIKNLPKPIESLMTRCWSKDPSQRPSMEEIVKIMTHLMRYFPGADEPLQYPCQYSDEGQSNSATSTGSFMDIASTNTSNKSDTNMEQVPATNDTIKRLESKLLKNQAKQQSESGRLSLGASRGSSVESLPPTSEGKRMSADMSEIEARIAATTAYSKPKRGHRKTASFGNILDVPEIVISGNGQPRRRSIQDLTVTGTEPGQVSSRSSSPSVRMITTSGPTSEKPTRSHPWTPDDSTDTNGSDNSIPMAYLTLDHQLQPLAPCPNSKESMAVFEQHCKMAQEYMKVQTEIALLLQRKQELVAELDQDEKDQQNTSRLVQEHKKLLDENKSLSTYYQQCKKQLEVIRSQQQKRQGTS

[21] = biological target: D(2) dopamine receptor (Homo sapiens) (UniProt P14416); assay: Positive allosteric modulation of D2L receptor (unknown origin) at 10 uM
Sequence of D(2) dopamine receptor (Homo sapiens) (P14416 whole entry): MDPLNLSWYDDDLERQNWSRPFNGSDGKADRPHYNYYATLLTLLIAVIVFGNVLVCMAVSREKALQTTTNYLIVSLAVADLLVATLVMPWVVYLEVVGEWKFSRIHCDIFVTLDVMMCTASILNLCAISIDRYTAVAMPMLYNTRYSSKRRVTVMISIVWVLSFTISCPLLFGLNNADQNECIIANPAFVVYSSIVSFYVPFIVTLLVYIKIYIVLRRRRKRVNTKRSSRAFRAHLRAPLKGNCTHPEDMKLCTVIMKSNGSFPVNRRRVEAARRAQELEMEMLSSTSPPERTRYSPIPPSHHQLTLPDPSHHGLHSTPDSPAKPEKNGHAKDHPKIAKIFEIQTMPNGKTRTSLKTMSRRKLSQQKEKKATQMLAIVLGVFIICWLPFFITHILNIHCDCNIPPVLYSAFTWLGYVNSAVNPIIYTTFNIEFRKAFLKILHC

Rattus norvegicus [22] = species on record: Rattus norvegicus; assay: Activity at AMPA glutamate receptor in rat cerebral cortex at 10 uM
Method in brief: (§3)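 Inhibition of orthosteric ligand binding to NMDA, AMPA and kainate receptors on rat cerebral cortex membranes, tested up to 10 μM.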

Rattus norvegicus [23] = species on record: Rattus norvegicus; assay: Activity at NMDA glutamate receptor in rat cerebral cortex at 10 uM; method in brief: as §3
Mus musculus [24] = assay: Anti-parkinson's activity in ip dosed C57BL/6 mouse assessed as reversal of haloperidol-induced catalepsy after 40 mins; type: functional, organism-based
Rattus norvegicus [25] = species on record: Rattus norvegicus; assay: Activity at kainate glutamate receptor in rat cerebral cortex at 10 uM; method in brief: as §3
[26] = biological target: D(1A) dopamine receptor (Homo sapiens) (UniProt P21728); assay: Antagonist activity at D1 receptor (unknown origin) at 10 uM
[27] = biological target: Metabotropic glutamate receptor 7 (Homo sapiens) (UniProt Q14831); assay: Activity at human mGlu7 receptor expressed in HEK293 cells co-expressing Gi/Gq assessed as effect on intracellular calcium level up to 10 uM after 10 mins by Fluo4-AM dye based fluorescence assay; type: functional, cell-based; method in brief: as §2
Sequence of Metabotropic glutamate receptor 7 (Homo sapiens) (Q14831 whole entry): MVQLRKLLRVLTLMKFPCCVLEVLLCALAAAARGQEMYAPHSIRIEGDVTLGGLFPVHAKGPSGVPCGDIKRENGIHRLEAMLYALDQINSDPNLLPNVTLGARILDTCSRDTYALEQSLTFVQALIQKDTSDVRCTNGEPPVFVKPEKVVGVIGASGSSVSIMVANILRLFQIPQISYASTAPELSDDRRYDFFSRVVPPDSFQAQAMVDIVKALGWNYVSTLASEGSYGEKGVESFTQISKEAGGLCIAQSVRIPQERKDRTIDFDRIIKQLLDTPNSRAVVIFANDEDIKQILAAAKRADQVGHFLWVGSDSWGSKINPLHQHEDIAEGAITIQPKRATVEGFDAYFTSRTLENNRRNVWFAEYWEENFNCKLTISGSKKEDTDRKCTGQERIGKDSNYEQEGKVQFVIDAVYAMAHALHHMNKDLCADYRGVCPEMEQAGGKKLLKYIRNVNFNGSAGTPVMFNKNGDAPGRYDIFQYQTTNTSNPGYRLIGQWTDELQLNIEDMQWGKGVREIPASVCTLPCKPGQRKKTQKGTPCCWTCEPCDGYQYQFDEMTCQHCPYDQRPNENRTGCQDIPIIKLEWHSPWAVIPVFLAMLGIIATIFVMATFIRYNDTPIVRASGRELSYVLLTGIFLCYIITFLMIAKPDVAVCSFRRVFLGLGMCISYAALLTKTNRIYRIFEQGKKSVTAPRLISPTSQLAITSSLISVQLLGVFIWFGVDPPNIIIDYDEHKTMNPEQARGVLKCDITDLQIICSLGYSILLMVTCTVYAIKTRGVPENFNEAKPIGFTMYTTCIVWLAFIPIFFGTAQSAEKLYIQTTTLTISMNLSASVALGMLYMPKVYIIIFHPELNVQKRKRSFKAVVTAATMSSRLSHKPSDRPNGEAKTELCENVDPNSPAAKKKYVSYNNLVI

- half-life [1]: 44 min
- bioavailability [2]: 54%
- half-life [3]: 438 min
- concentration at 0.5 h [4]: 5650 ng/g
- Vd [5]: 6.5 L/kg
- concentration at 4 h [6]: 99 ng/mL
- concentration at 4 h [7]: 322 ng/g
- concentration at 1 h [8]: 262 ng/g
- Cmax [10]: 135 ng/mL
- Drug uptake(free) (Brain): 91 ng/g
- Activity [11]: Not Active
- Kp at 1 h [12]: 3.3
- Tmax [14]: 15 min
- concentration at 0.5 h [15]: 390 ng/g
Compound: O/N=c1\cc(-c2cc3cccn3cn2)oc2ccc(OCCN3CCOCC3)cc12 [listing 1 of 2 here]
- Ratio [9]: 0.2
- fEC50 (Mus musculus [13]): 5 nM

- Activity [16]: inactive
- Activity [17]: inactive
- Activity [18]: inactive
- Activity [19]: inactive
- inhibition [20]: inactive
- Activity [21]: inactive
- Activity (Rattus norvegicus [22]): inactive
- Activity (Rattus norvegicus [23]): inactive
- Activity (Rattus norvegicus [25]): inactive
- Activity [26]: inactive
- Activity [27]: inactive
Compound: O/N=c1\cc(-c2cc3cccn3cn2)oc2ccc(OCCN3CCOCC3)cc12 [listing 2 of 2 here]
- Activity (Mus musculus [24]): Dose-dependent effect
